Source: PubChem BioAssay
Hsp70 act: transcriptional activators of Hsp70. activation, % at 10 µM. HeLa Hsp70 promoter luciferase reporter, luminescence; scaled: vehicle 0, proteasome-inhibitor control 100%. AID 1203. 200,000 compounds, 0.04% hits;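 active = activation above the mean across all tested compounds plus 3 SD, cutoff set per campaign, cut at about 5.5% in these data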;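 also: 100% = MG132 at 30 µM as the positive control and 0% = DMSO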
HSP90 refold inh: HSP90 refolding inhibition in rabbit reticulocyte lysate. luciferase refolding luminescence, 3 h. inhibition, % at 5.6 µM. 290,000 compounds, 0.91% hits. AID 1789;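 active = inhibition above the screen-wide mean plus 3 SD, computed separately per campaign, cut at about 16% in these data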;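 also: 0% = DMSO wells and 100% = 60 µM geldanamycin wells; inhibitors lower the luminescence because luciferase stays unfolded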
HSF1 activator: increases HSF-1 driven luciferase reporter signal; AID 504408; activation, % at 9 µM; 300,000 compounds, 1.7% hits; NIH3T3-HGL HSF-1 luciferase reporter, MG132, 8 h; 100% = twice DMSO control signal;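 active = mean replicate activation of at least 50% with a set share of replicates each reaching 50%; inconclusive = only one of those two conditions met; inactive = mean below 50% and too few replicates reaching it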;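 also: 0% = median of the neutral control wells and 100% = twice that signal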
HKDC1 inhibitor: HKDC1 (human) hexokinase inhibition | Q2TB90 | recombinant HKDC1, G6PDH/diaphorase resazurin coupled fluorescence | inhibition, % at 20 µM | 340,000 compounds, 0.16% hits | AID 493160;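 active = inhibition above about 35% when tested at 20 µM, limit read from the data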;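 also: plate controls were DMSO wells with enzyme for no effect and DMSO wells lacking enzyme for full effect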
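Material: recombinant HKDC1 hexokinase; Amount: HKDC1 at 5 µg/mL; Medium: Tris pH 8.0 buffer with MgCl2, Tween-20, BSA, BME; Schedule: 90 min reaction incubation at room temperature, dark; Technique: coupled resazurin fluorescence, excitation 525 nm, emission 613 nm.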
TbHK1 inh: T. brucei hexokinase 1 inhibition; recombinant TbHK1, G6PDH-coupled NADH A340; 220,000 compounds, 0.11% hits; AID 1430; inhibition, % at 10 µM;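 active = inhibition of 50% or more in the single-dose primary screen; inactive = inhibition below 50%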
HSF1 inh: HSF1 inhibition; NIH3T3-HGL HSE-luciferase, MG132-induced, luminescence 8 h; stronger effect = lower value; activity change, negative = inhibition, % at 7.5 µM (by protocol); 300,000 compounds, 0.77% hits; AID 2098;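 active = more than half of replicate wells show activity change below -50%, luminescence cut by over half; inconclusive = some wells, but at most half, below -50%; inactive = no replicate well below -50%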;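 also: luciferase reports HSF-1 transcriptional activity via heat shock element; 0% = median of DMSO wells and -100% = zero luminescence signal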
HSP90 confirm: HSP90 inhibition, confirmation assay. 2,300 compounds, 64% hits. rabbit reticulocyte lysate, luciferase refolding luminescence, 3 h. inhibition, % at 5.9 µM. shares compounds with HSP90 refold inh. AID 1846; in the data active = inhibition above about 18%;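 also: 0% = vehicle wells and 100% = reference inhibitor wells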
FLuc counter: blocks native firefly luciferase in HSP90 counter-screen; shares compounds with HSP90 refold inh; purified native firefly luciferase, luminescence; inhibition, % at 5.9 µM; 2,300 compounds, 48% hits; AID 1847;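 active = inhibition above the mean inhibition of all tested sample wells plus 3 SD, cut at about 10% in these data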;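 also: 0% = DMSO with luciferase and 100% = wells lacking luciferase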
Target sequence (P08659 whole entry, looked up): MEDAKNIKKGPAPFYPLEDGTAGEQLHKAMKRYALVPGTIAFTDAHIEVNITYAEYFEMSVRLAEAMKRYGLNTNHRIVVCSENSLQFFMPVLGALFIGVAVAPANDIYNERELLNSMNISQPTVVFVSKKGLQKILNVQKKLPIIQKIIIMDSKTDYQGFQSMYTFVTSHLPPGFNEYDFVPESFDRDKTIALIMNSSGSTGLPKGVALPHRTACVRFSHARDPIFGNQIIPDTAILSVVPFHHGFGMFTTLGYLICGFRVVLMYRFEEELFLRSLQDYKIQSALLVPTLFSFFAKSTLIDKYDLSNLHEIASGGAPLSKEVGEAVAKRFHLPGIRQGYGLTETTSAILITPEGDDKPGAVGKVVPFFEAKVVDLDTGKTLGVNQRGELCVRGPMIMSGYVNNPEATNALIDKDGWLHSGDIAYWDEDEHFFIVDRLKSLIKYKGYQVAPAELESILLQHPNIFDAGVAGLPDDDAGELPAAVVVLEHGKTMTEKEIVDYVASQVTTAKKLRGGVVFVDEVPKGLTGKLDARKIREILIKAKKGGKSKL
* = called active by the depositor; ? = inconclusive; . = not tested or not shown. Most compounds without a hit are left out; they make up all but 3.1% or so of the library.

SMILES	Hsp70 act	HSP90 refold inh	HSF1 activator	HKDC1 inhibitor	TbHK1 inh	HSF1 inh	HSP90 confirm	FLuc counter
O=C(N/N=C\c1cc(Br)cs1)c1ccncc1	.	2	-7	-2	-43	3	.	.
COc1ccc(CN2C[C@H](Cc3ccccc3)[C@@H](CC(=O)Nc3ccccc3)C2=O)cc1	.	-1	28	7	.	19	.	.
O=C(O)c1cccc(NC(=S)N/N=C/c2cccc(O)c2)c1	-1	12	-41	-7	-14	?	.	.
COc1cc2c(cc1NC(=O)Nc1ccc(C)cc1)oc1ccccc12	0	-3	-2	4	-8	13	.	.
CC(=O)c1sc(NC(=O)C2COc3ccccc3O2)nc1C (configuration not stated)	0	43*	-5	0	-30	-1	70*	66*
C=CCn1c(C)cc(C(=O)Cn2nc(C(=O)O)c3ccccc3c2=O)c1C	0	51*	-18	-3	-2	-4	71*	20*
NNC(=O)c1cccc(COc2ccccc2Br)c1	0	39*	-30	-3	6	-22	36*	9.8*
C#CCOCCOCCOCCNc1nc(N2CCN(C(=O)[C@H]([C@@H](C)CC)n3cc([C@@H](N)Cc4ccc(O)cc4)nn3)CC2)nc(N2CCN(C(=O)[C@H](Cc3cc4ccccc4[nH]3)n3cc([C@@H](N)C(C)CC)nn3)CC2)n1 (some centres not stated)	0	19*	-4	.	-8	1	10	-10
COC(=O)c1sc(NC(=O)CSc2nnnn2-c2cccc(OC)c2)nc1C	0	20*	-2	-1	-2	-2	1	-7
Cc1c(/C(O)=C2\C(=O)C(=O)N(CCN(C)C)C2c2cccnc2)cnn1-c1ccccc1 (configuration not stated)	0	3	.	5	-34	.	.	.
CCOc1ccccc1-n1c(SCC(=O)Nc2ccccc2C(=O)O)nc2ccccc2c1=O	.	50*	-75	7	.	-74*	56*	37*
CCC(C(=O)OC(C)C)c1ccc2ccccc2c1 (configuration not stated)	.	.	.	0	.	.	.	.
COc1ccc(-c2cc(=O)[nH][nH]2)cc1OC	0	34*	30	-6	-7	18	1	-1
O=C(c1ccc(Cl)cc1)N1CCc2ccccc21	.	18*	16	-5	.	12	-9	-14
Cc1ccc(CN2C(=O)c3ccccc3Sc3ccc(C(=O)NCCCN4CCOCC4)cc32)cc1	.	-1	5	4	.	5	.	.
Cc1ccc(C(=O)Nc2ccc3ccccc3c2)cc1	.	69*	-39	0	.	-35	76*	69*
COc1ccc(-n2nc(C(=O)NCC(=O)N3CCN(Cc4ccccc4)CC3)c3ccccc3c2=O)cc1	.	24*	31	-6	.	3	-2	-7
O=Cc1ccccc1OCCCOc1cccc2cccnc12	.	2	30	8	.	21	.	.
Cc1nnsc1S(=O)c1ccc(Cl)cc1 (configuration not stated)	.	-4	5	-7	.	3	.	.
O=C(Cc1ccccc1)NC(NC(=O)Cc1ccccc1)c1cccc([N+](=O)[O-])c1	0	2	-7	9	7	-5	.	.
COc1cc(/C=C2\SC(=S)N(N3CCOCC3)C2=O)ccc1O	.	2	-5	10	-6	-2	.	.
Cc1ccc(C)c(Cn2nnc3c(=O)[nH]c(C4CCCN(C(=O)c5cccs5)C4)nc32)c1 (configuration not stated)	.	3	18	1	.	10	.	.
CC(C)Oc1ccc(C(=O)OCC(=O)c2ccc[nH]2)cc1	.	.	.	-4	.	.	.	.
CCN(Cc1ccncc1)C(=O)c1ccccc1NS(=O)(=O)c1ccc(Br)cc1	.	21*	-10	-3	-8	5	-6	-11
CC1CCc2sc(C(=O)NCC(C)(C)N3CCOCC3)cc2C1 (configuration not stated)	.	.	24	3	.	4	.	.
SMILES	Hsp70 act	HSP90 refold inh	HSF1 activator	HKDC1 inhibitor	TbHK1 inh	HSF1 inh	HSP90 confirm	FLuc counter
CCn1c(/C=C/c2ccccc2)nc2ccccc21	0	4	?	-4	-50	39	.	.
O=C(O)/C=C/c1cnn(-c2ccccc2)c1	0	53*	3	-3	-1	-15	59*	38*
O=C(O)c1ccc(NNC(=S)Nc2cc(C(F)(F)F)ccc2Cl)cc1	.	61*	7	4	.	-2	54*	53*
Cc1ccc(S(=O)(=O)NCCc2ccccc2)cc1	0	2	2	-3	4	7	.	.
CC(=O)N(/N=C1\Sc2ccccc2C1=O)c1cccc(C)c1	1	40*	26	1	-4	28	76*	-25
O=C(Nc1cc(Cl)ccc1Cl)c1ccco1	.	1	1	-8	.	-6	.	.
CCN(CC)CCCN(C(=O)c1ccco1)c1nc(-c2ccc(Cl)cc2)cs1	.	7	33	-5	.	14	.	.
N#CCC(=O)N/N=C\c1cccc(OC/C=C/c2ccccc2)c1	.	21*	1	-3	.	-6	26*	-26
CCCOc1ccc(/C=N/Nc2ccc(C(=O)O)cc2)c(OCCC)c1	0	29*	-52	3	4	-56*	44*	48*
CC1=NN(c2ccccc2)C(=O)/C1=C\N(O)c1ccccc1	.	41*	14	5	.	9	80*	-17
Oc1cccc(-c2nc3ccccc3s2)c1	0	24*	38	8	-4	26	50*	34*
O=C(O)C1CCCCC1C(=O)Nc1ccc2c(c1)OCCO2 (configuration not stated)	0	29*	-72	3	-2	-65*	2	6
N#CCC(=O)Nc1ccc(C(=O)N2CCN(S(=O)(=O)c3ccc4ccccc4c3)CC2)cc1	.	-2	7	-1	.	-2	.	.
Cc1cc(NC(=O)c2ccc(Cl)c(S(=O)(=O)N3CCCCC3)c2)no1	.	2	-9	-5	.	1	.	.
Cc1cc(C(=O)COC(=O)c2ccc(O)cc2)c(C)n1CC1CCCO1 (configuration not stated)	0	32*	-21	-2	-3	-11	39*	43*
Cc1ccc(SCC(=O)OC(C)C(=O)NCc2ccccc2)cc1 (configuration not stated)	.	.	2	-6	.	0	.	.
CN1CCC(N(C)C(=O)/C(C#N)=C\c2ccc(OC(F)F)cc2)CC1	.	.	.	-5	.	.	.	.
CCOC(=O)CSc1nc2c(sc(=S)n2-c2ccccc2OC)c(=O)n1-c1ccccc1OC	.	0	46	2	.	30	.	.
COc1ccccc1NC(=O)c1coc(=O)c(Br)c1	.	55*	-3	9	-23	-14	83*	-7
COc1ccc2nc(NC3=NC(C(=O)Nc4ccc(C)cc4)CC(=O)N3)nc(C)c2c1 (configuration not stated)	0	3	25	.	3	-1	.	.
O=C(NCCN1CCOCC1)c1ccc2c(c1)N(Cc1cccc(F)c1)C(=O)c1ccccc1S2	0	20*	-3	0	0	1	-4	-8
CCOC(=O)c1sc(N)c(C#N)c1CSc1nc2ccc(C)cc2[nH]1	0	18*	15	9	-16	10	0	-5
